Data: ChEMBL document CHEMBL3864165, “Design, synthesis, and AChE inhibitory activity of new benzothiazole-piperazines” (Bioorg Med Chem Lett, 2016)

Assays:
[1] = molecular target: Acetylcholinesterase (Electrophorus electricus) (UniProt O42275); experiment: Inhibition of electric eel AChE at 10^-6 M preincubated for 15 mins followed by acetylthiocholine iodide substrate addition measured for 5 mins by Ellman's spectrophotometric method relative to control
[2] = molecular target: T1, Acetylcholinesterase (Electrophorus electricus, UniProt O42275); experiment: Inhibition of electric eel AChE preincubated for 15 mins followed by acetylthiocholine iodide substrate addition measured for 5 mins by Ellman's spectrophotometric method
[3] = molecular target: Acetylcholinesterase (Electrophorus electricus) (UniProt O42275); experiment: Inhibition of electric eel AChE at 10^-7 M preincubated for 15 mins followed by acetylthiocholine iodide substrate addition measured for 5 mins by Ellman's spectrophotometric method relative to control
[4] = molecular target: Acetylcholinesterase (Electrophorus electricus) (UniProt O42275); experiment: Inhibition of electric eel AChE at 10^-3 M preincubated for 15 mins followed by acetylthiocholine iodide substrate addition measured for 5 mins by Ellman's spectrophotometric method relative to control
[5] = molecular target: Acetylcholinesterase (Electrophorus electricus) (UniProt O42275); experiment: Inhibition of electric eel AChE at 10^-4 M preincubated for 15 mins followed by acetylthiocholine iodide substrate addition measured for 5 mins by Ellman's spectrophotometric method relative to control
[6] = molecular target: T1, Acetylcholinesterase; experiment: Mixed-type inhibition of electric eel AChE preincubated for 15 mins followed by acetylthiocholine iodide substrate addition measured for 5 mins by Lineweaver-Burk plot analysis
Procedure, shortened: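 Substrate-velocity curves recorded with and without inhibitor, with initial velocities measured at acetylthiocholine (ATC) concentrations from 600 µM down to 18.75 µM. Data analysed as 1/V plots. Ki taken as the x-axis intercept of a secondary plot of 1/V versus inhibitor concentration.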

[7] = Cytotoxicity against mouse NIH/3T3 cells after 24 hrs by MTT assay
[8] = Ratio of compound IC50 to donepezil IC50 for mouse NIH/3T3 cells; type: ADME, cell-based; details: read-out: Ratio IC50
[9] = system: Salmonella typhimurium; experiment: Genotoxicity in Salmonella typhimurium TA98 assessed as increase in number of revertants at 0.156 mg/ml in presence of aroclor-1254-induced Sprague-Dawley rat liver S9 fraction by Ames-MPF assay relative to control; type: toxicity, organism-based; details: salmonella enterica subsp. enterica serovar typhimurium
Procedure, shortened: (§1)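 Ames MPF microplate fluctuation format, run with and without S9 metabolic activation. The read-out is the count of positive (revertant) wells. A run is accepted only when positive controls give more than 25 positive wells and negative controls give fewer than eight.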

[10] = system: Salmonella typhimurium; experiment: Genotoxicity in Salmonella typhimurium TA98 assessed as increase in number of revertants at 0.3125 mg/ml in presence of aroclor-1254-induced Sprague-Dawley rat liver S9 fraction by Ames-MPF assay relative to control; type: toxicity, organism-based; details: salmonella enterica subsp. enterica serovar typhimurium; procedure, shortened: as §1
[11] = system: Salmonella typhimurium; experiment: Genotoxicity in Salmonella typhimurium TA98 assessed as increase in number of revertants at 0.625 mg/ml in presence of aroclor-1254-induced Sprague-Dawley rat liver S9 fraction by Ames-MPF assay relative to control; type: toxicity, organism-based; details: salmonella enterica subsp. enterica serovar typhimurium; procedure, shortened: as §1
[12] = system: Salmonella typhimurium; experiment: Genotoxicity in Salmonella typhimurium TA98 assessed as increase in number of revertants at 1.25 mg/ml in presence of aroclor-1254-induced Sprague-Dawley rat liver S9 fraction by Ames-MPF assay relative to control; type: toxicity, organism-based; details: salmonella enterica subsp. enterica serovar typhimurium; procedure, shortened: as §1
[13] = system: Salmonella typhimurium; experiment: Genotoxicity in Salmonella typhimurium TA98 assessed as increase in number of revertants at 2.5 mg/ml in presence of aroclor-1254-induced Sprague-Dawley rat liver S9 fraction by Ames-MPF assay relative to control; type: toxicity, organism-based; details: salmonella enterica subsp. enterica serovar typhimurium; procedure, shortened: as §1
[14] = system: Salmonella typhimurium; experiment: Genotoxicity in Salmonella typhimurium TA98 assessed as increase in number of revertants at 5 mg/ml in presence of aroclor-1254-induced Sprague-Dawley rat liver S9 fraction by Ames-MPF assay relative to control; type: toxicity, organism-based; details: salmonella enterica subsp. enterica serovar typhimurium; procedure, shortened: as §1
[15] = system: Salmonella typhimurium; experiment: Genotoxicity in Salmonella typhimurium TA98 assessed as increase in number of revertants at 0.156 mg/ml in absence of aroclor-1254-induced Sprague-Dawley rat liver S9 fraction by Ames-MPF assay relative to control; type: toxicity, organism-based; details: salmonella enterica subsp. enterica serovar typhimurium; procedure, shortened: as §1
[16] = system: Salmonella typhimurium; experiment: Genotoxicity in Salmonella typhimurium TA98 assessed as increase in number of revertants at 0.3125 mg/ml in absence of aroclor-1254-induced Sprague-Dawley rat liver S9 fraction by Ames-MPF assay relative to control; type: toxicity, organism-based; details: salmonella enterica subsp. enterica serovar typhimurium; procedure, shortened: as §1
[17] = system: Salmonella typhimurium; experiment: Genotoxicity in Salmonella typhimurium TA98 assessed as increase in number of revertants at 0.625 mg/ml in absence of aroclor-1254-induced Sprague-Dawley rat liver S9 fraction by Ames-MPF assay relative to control; type: toxicity, organism-based; details: salmonella enterica subsp. enterica serovar typhimurium; procedure, shortened: as §1
[18] = system: Salmonella typhimurium; experiment: Genotoxicity in Salmonella typhimurium TA98 assessed as increase in number of revertants at 1.25 mg/ml in absence of aroclor-1254-induced Sprague-Dawley rat liver S9 fraction by Ames-MPF assay relative to control; type: toxicity, organism-based; details: salmonella enterica subsp. enterica serovar typhimurium; procedure, shortened: as §1
[19] = system: Salmonella typhimurium; experiment: Genotoxicity in Salmonella typhimurium TA98 assessed as increase in number of revertants at 2.5 mg/ml in absence of aroclor-1254-induced Sprague-Dawley rat liver S9 fraction by Ames-MPF assay relative to control; type: toxicity, organism-based; details: salmonella enterica subsp. enterica serovar typhimurium; procedure, shortened: as §1
[20] = system: Salmonella typhimurium; experiment: Genotoxicity in Salmonella typhimurium TA98 assessed as increase in number of revertants at 5 mg/ml in absence of aroclor-1254-induced Sprague-Dawley rat liver S9 fraction by Ames-MPF assay relative to control; type: toxicity, organism-based; details: salmonella enterica subsp. enterica serovar typhimurium; procedure, shortened: as §1
[21] = system: Salmonella typhimurium; experiment: Genotoxicity in Salmonella typhimurium TA100 assessed as increase in number of revertants at 0.156 mg/ml in presence of aroclor-1254-induced Sprague-Dawley rat liver S9 fraction by Ames-MPF assay relative to control; type: toxicity, organism-based; details: salmonella enterica subsp. enterica serovar typhimurium; procedure, shortened: as §1
[22] = system: Salmonella typhimurium; experiment: Genotoxicity in Salmonella typhimurium TA100 assessed as increase in number of revertants at 0.3125 mg/ml in presence of aroclor-1254-induced Sprague-Dawley rat liver S9 fraction by Ames-MPF assay relative to control; type: toxicity, organism-based; details: salmonella enterica subsp. enterica serovar typhimurium; procedure, shortened: as §1
[23] = system: Salmonella typhimurium; experiment: Genotoxicity in Salmonella typhimurium TA100 assessed as increase in number of revertants at 0.625 mg/ml in presence of aroclor-1254-induced Sprague-Dawley rat liver S9 fraction by Ames-MPF assay relative to control; type: toxicity, organism-based; details: salmonella enterica subsp. enterica serovar typhimurium; procedure, shortened: as §1
[24] = system: Salmonella typhimurium; experiment: Genotoxicity in Salmonella typhimurium TA100 assessed as increase in number of revertants at 1.25 mg/ml in presence of aroclor-1254-induced Sprague-Dawley rat liver S9 fraction by Ames-MPF assay relative to control; type: toxicity, organism-based; details: salmonella enterica subsp. enterica serovar typhimurium; procedure, shortened: as §1
[25] = system: Salmonella typhimurium; experiment: Genotoxicity in Salmonella typhimurium TA100 assessed as increase in number of revertants at 2.5 mg/ml in presence of aroclor-1254-induced Sprague-Dawley rat liver S9 fraction by Ames-MPF assay relative to control; type: toxicity, organism-based; details: salmonella enterica subsp. enterica serovar typhimurium; procedure, shortened: as §1
[26] = system: Salmonella typhimurium; experiment: Genotoxicity in Salmonella typhimurium TA100 assessed as increase in number of revertants at 5 mg/ml in presence of aroclor-1254-induced Sprague-Dawley rat liver S9 fraction by Ames-MPF assay relative to control; type: toxicity, organism-based; details: salmonella enterica subsp. enterica serovar typhimurium; procedure, shortened: as §1
[27] = system: Salmonella typhimurium; experiment: Genotoxicity in Salmonella typhimurium TA100 assessed as increase in number of revertants at 0.156 mg/ml in absence of aroclor-1254-induced Sprague-Dawley rat liver S9 fraction by Ames-MPF assay relative to control; type: toxicity, organism-based; details: salmonella enterica subsp. enterica serovar typhimurium; procedure, shortened: as §1
[28] = system: Salmonella typhimurium; experiment: Genotoxicity in Salmonella typhimurium TA100 assessed as increase in number of revertants at 0.3125 mg/ml in absence of aroclor-1254-induced Sprague-Dawley rat liver S9 fraction by Ames-MPF assay relative to control; type: toxicity, organism-based; details: salmonella enterica subsp. enterica serovar typhimurium; procedure, shortened: as §1
[29] = system: Salmonella typhimurium; experiment: Genotoxicity in Salmonella typhimurium TA100 assessed as increase in number of revertants at 0.625 mg/ml in absence of aroclor-1254-induced Sprague-Dawley rat liver S9 fraction by Ames-MPF assay relative to control; type: toxicity, organism-based; details: salmonella enterica subsp. enterica serovar typhimurium; procedure, shortened: as §1
[30] = system: Salmonella typhimurium; experiment: Genotoxicity in Salmonella typhimurium TA100 assessed as increase in number of revertants at 1.25 mg/ml in absence of aroclor-1254-induced Sprague-Dawley rat liver S9 fraction by Ames-MPF assay relative to control; type: toxicity, organism-based; details: salmonella enterica subsp. enterica serovar typhimurium; procedure, shortened: as §1
[31] = system: Salmonella typhimurium; experiment: Genotoxicity in Salmonella typhimurium TA100 assessed as increase in number of revertants at 2.5 mg/ml in absence of aroclor-1254-induced Sprague-Dawley rat liver S9 fraction by Ames-MPF assay relative to control; type: toxicity, organism-based; details: salmonella enterica subsp. enterica serovar typhimurium; procedure, shortened: as §1
[32] = system: Salmonella typhimurium; experiment: Genotoxicity in Salmonella typhimurium TA100 assessed as increase in number of revertants at 5 mg/ml in absence of aroclor-1254-induced Sprague-Dawley rat liver S9 fraction by Ames-MPF assay relative to control; type: toxicity, organism-based; details: salmonella enterica subsp. enterica serovar typhimurium; procedure, shortened: as §1

T1 sequence (O42275 whole entry): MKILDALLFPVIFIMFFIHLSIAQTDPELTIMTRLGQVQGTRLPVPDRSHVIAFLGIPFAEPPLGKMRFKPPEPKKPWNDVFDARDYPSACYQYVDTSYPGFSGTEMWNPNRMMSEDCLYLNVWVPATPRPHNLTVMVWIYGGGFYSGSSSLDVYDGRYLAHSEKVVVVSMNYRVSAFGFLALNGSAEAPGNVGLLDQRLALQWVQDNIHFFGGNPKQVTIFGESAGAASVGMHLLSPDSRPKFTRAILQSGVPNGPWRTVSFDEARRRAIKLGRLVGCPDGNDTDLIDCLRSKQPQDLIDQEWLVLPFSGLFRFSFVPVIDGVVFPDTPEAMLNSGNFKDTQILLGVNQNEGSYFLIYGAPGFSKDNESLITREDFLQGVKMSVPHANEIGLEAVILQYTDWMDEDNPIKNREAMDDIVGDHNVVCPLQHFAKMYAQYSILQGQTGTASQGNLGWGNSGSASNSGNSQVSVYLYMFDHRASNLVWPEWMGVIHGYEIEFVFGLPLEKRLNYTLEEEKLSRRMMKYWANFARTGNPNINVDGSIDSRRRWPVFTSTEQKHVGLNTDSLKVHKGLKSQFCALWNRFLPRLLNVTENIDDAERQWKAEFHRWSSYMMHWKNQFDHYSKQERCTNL
Sequence of Acetylcholinesterase (Electrophorus electricus) (O42275 24-633 limits assumed): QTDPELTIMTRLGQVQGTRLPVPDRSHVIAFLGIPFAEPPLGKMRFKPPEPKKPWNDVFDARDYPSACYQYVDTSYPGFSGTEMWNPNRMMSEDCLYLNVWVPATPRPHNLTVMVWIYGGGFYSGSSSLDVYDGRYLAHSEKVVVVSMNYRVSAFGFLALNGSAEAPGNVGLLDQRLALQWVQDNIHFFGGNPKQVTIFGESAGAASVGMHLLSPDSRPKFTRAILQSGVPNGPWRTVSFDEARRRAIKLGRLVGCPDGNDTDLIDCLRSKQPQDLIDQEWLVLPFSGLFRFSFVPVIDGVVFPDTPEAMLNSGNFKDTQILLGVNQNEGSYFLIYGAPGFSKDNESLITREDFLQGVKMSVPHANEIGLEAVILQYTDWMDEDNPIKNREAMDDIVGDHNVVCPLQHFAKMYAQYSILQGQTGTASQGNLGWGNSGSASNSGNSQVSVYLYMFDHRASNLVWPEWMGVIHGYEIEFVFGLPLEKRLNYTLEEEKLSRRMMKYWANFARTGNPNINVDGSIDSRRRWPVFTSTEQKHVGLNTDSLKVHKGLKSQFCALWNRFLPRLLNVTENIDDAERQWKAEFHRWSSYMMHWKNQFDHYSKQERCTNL

COc1ccc2nc(NC(=O)CN3CCN(Cc4ccc(C(F)(F)F)cc4)CC3)sc2c1
inhibition [1]: > 50%
IC50 [2]: 0.274 µM

COc1cc2nc(NC(=O)CN3CCN(CCN(C)C)CC3)sc2cc1OC
inhibition [1]: > 50%
inhibition [3]: > 50%
inhibition [4]: > 95%
inhibition [5]: 90%
IC50 [2]: 0.0462 µM
Ki [6]: 0.11 µM
IC50 at 24 h ([7]; NIH/3T3 cells): > 1000 µM
selectivity ratio [8]: 3
fold change (FC) [9]: 0.22
fold change (FC) [10]: 0.65
fold change (FC) [11]: 0.97
fold change (FC) [12]: 0.43
fold change (FC) [13]: 0
fold change (FC) [14]: 0
fold change (FC) [15]: 0.87
fold change (FC) [16]: 1.14
fold change (FC) [17]: 1.03
fold change (FC) [18]: 0.33
fold change (FC) [19]: 0.33
fold change (FC) [20]: 0.11
fold change (FC) [21]: 0.78
fold change (FC) [22]: 0.55
fold change (FC) [23]: 0.55
fold change (FC) [24]: 1.09
fold change (FC) [25]: 0.55
fold change (FC) [26]: 0.47
fold change (FC) [27]: 0.66
fold change (FC) [28]: 0.49
fold change (FC) [29]: 0.27
fold change (FC) [30]: 0.27
fold change (FC) [31]: 0
fold change (FC) [32]: 0

COc1cc2nc(NC(=O)CN3CCN(Cc4ccc(C(F)(F)F)cc4)CC3)sc2cc1OC
inhibition [1]: > 50%
IC50 [2]: 0.198 µM

COc1cc2c(cc1OC)C(=O)C(CC1CCN(Cc3ccccc3)CC1)C2 (stereo unspecified) [DONEPEZIL]
IC50 at 24 h ([7]; nih3t3): 316 µM

COc1ccc2nc(NC(=O)CN3CCN(Cc4ccc(F)cc4)CC3)sc2c1
inhibition [1]: > 50%
IC50 [2]: 0.244 µM

COc1cc2nc(NC(=O)CN3CCN(Cc4ccc(C)cc4)CC3)sc2cc1OC
inhibition [1]: > 50%
IC50 [2]: 0.215 µM

COc1ccc2nc(NC(=O)CN3CCN(CCCN(C)C)CC3)sc2c1
inhibition [1]: > 50%
inhibition [3]: > 50%
IC50 [2]: 0.117 µM

COc1ccc(CN2CCN(CC(=O)Nc3nc4ccc(OC)cc4s3)CC2)cc1
inhibition [1]: > 50%
IC50 [2]: 0.396 µM
